Results from different studies.
Protocols differ between the studies behind these lines.
CYP3A4: Cytochrome P450 3A4 (CYP3A4, Homo sapiens, UniProt P08684)
ADORA2B: Adenosine receptor A2b (ADORA2B, Homo sapiens, UniProt P29275)
F12: Coagulation factor XII (F12, Homo sapiens, UniProt P00748)

| Compound | target | assay | system | setting | measurement | result |
| --- | --- | --- | --- | --- | --- | --- |
| O=c1cc(-c2ccc(O)cc2)oc2c([C@@H]3OC[C@H](O)[C@H](O)[C@H]3O)c(O)c([C@@H]3O[C@H](CO)[C@@H](O)[C@H](O)[C@H]3O)c(O)c12 | Calcium/calmodulin-dependent protein kinase type II subunit gamma (CAMK2G, Homo sapiens, UniProt Q13555) | enzyme activity, inhibitor | – | – | IC50 | 189 µM |
| COc1cc(O)c2c(c1)C(=O)c1cc(C)cc(O)c1C2=O | CYP3A4 | enzyme activity, inhibitor | human, liver microsomes | pH 7.4, testosterone probe | IC50 | 13.5 µM |
| CC(C)=CCNc1ncnc2c1ncn2[C@@H]1O[C@H](CO)[C@@H](O)[C@H]1O | ADORA2B | G protein activation, agonist | – | – | EC50 | 84 µM |
| O=c1oc(-c2cccnc2)nc2ccccc12 | F12 | enzyme activity, inhibitor, absorbance | – | pH 7.4 | IC50 | > 50 µM |
| Oc1ccc2c(c1)CC[C@H](c1ccccc1)[C@@H]2c1ccc(OCCN2CCCC2)cc1 | Progesterone receptor (PGR, Homo sapiens, UniProt P06401) | ligand displacement, radioligand | – | – | IC50 | 0.069 µM |
| O=c1oc(-c2ccco2)nc2ccccc12 | F12 | enzyme activity, inhibitor, absorbance | – | pH 7.4 | IC50 | > 50 µM |
| COc1ccc(-c2cc(OCC(=O)N(C)Cc3cccnc3C)nc(-n3nc(C)cc3C)n2)cc1 | Leucyl-cystinyl aminopeptidase (LNPEP, Homo sapiens, UniProt Q9UIQ6) | enzyme activity, inhibitor, fluorescence | – | – | IC50 | 0.157 µM |
| CN(C)c1ncnc2c1ncn2[C@@H]1O[C@H](CO)[C@@H](O)[C@H]1O | ADORA2B | G protein activation, agonist | – | – | EC50 | 22 µM |
| CO[C@]1(C(=O)N[C@@H](C)c2ccc(-n3cc(F)cn3)nc2)CC[C@H](c2nc(C)cc(Nc3cc(C)[nH]n3)n2)CC1 | CYP3A4 | enzyme activity, inhibitor | human, liver microsomes | – | Ki | 24 µM |
